In PubChem BioAssay one finds viability, differential viability (reversal) and inhibition data, which are given here for 22 compounds.

Molecules are shown by their SMILES. Calls of active or inactive are those of the source.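 Rule for the calls, unless noted: active = viability at or below 10% of carrier control in both of two separate runs; inconclusive = viability at or below 10% in only one of the two runs; inactive = the rest.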

Test [1] in a line: reduced viability of SK-BR-3 breast cancer cells – cell-based, 24 h, human, pilot screen (AID 572).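 Note: compound exposure lasted between 18 and 24 h rather than exactly 24 h; 100% = carrier-treated control wells.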 Particulars: SK-BR-3 viability, CellTiter-Glo luminescence, at 10 µM, stronger effect = lower value. A general note: ATP-based viability assays read luminescence as a measure of living cells.
Test [2] in a line: HUVEC growth inhibition – cell-based, human, primary screen (AID 575;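 active = viability at or below 30% in both replicate assays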;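 note: 100% = median of untreated cell wells with 0.1% DMSO on each plate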). Particulars: HUVEC proliferation, CellTiter-Glo luminescence, 72 h; at 10 µM; stronger effect = lower value. The essentials:
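Test system – primary HUVEC, no more than 12 passages · Dosing – one dose, 10 µM final, 0.1% DMSO · Times – 72 h treatment at 37 °C · Measured by – ATP-based CellTiter-Glo luminescent read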

A short description of test [3]: MRP1 drug-resistance reversers in H69AR cells – cell-based, doxorubicin co-treatment, pilot screen (AID 601;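 active = viability loss from added drug above about 55%, and viability with drug at most 40%, in both replicates, limit read from the data, passing the limit was not always enough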). Particulars: CellTiter-Glo, 72 h, at 10 µM; for differential viability (reversal): stronger effect = higher value.
The nature of test [4]: yeast transport mutant growth inhibition pilot in 384-well plates, post-Golgi transport modulator project (AID 636; in the data active = inhibition above about 31%). Particulars: absorbance 615 nm, about 18 h, stronger effect = higher value.
Test [5] is described as follows: growth suppression of yeast trafficking mutant, preliminary HTS, modulators of trafficking downstream of Golgi apparatus project, 1536-format plate, OD 615 nm (AID 637; in the data active = inhibition above about 30%). Particulars: yeast transport mutant growth, absorbance 615 nm, 18 h; stronger effect = higher value.
[6] abbreviates: H69AR cells + 2 uM doxorubicin, measured here: viability with 2 uM doxorubicin, stronger effect = lower value.
Where [7] appears, read: H69AR cells, compound alone cytotoxicity.

The viability is a read-out of living cells in per cent, often relative to untreated cells. Usually inhibition stands for the relative decrease from the control value, in per cent. Consider `CCCOc1ccc2nc(NC(=O)OC)[nH]c2c1`, for which the viability in test [1] is 95% (inactive); in test [2], 37.3% (inactive); in test [3] (setting [6]), 57.3%; in test [3] (setting [7]), 26.9%. Besides, the differential viability (reversal) in test [3] (H69AR cells + 2 uM doxorubicin) was -30.4% (inactive). Moreover, the values for the inhibition in test [4] and in test [5] were -0.52% (inactive) and -1.5% (inactive), respectively.
In the case of `CCCc1[nH]nc2c1C(c1cn[nH]c1-c1ccc(F)cc1)C(C#N)=C(N)O2` (stereo unspecified), the viability in test [1] was 98.5% (inactive); in test [2] it was 48.3% (inactive); in test [3] (setting [6]), 53.7%; in test [3] (setting [7]) it was 45.4%. Besides, the differential viability (reversal) in test [3] (H69AR cells + 2 uM doxorubicin) is -8.32% (inactive). The inhibition is -2.21% (inactive) in test [4] and 2.95% (inactive) in test [5].
Turning to `CC(=O)[C@@]1(O)CC[C@H]2[C@@H]3C[C@H](C)C4=CC(=O)CC[C@]4(C)[C@H]3CC[C@@]21C`, the viability in test [1] is 106% (inactive); in test [2], 73.9% (inactive); in test [3] (setting [6]) it was 18%; in test [3] (setting [7]), 2.32%. Besides, the differential viability (reversal) in test [3] (H69AR cells + 2 uM doxorubicin) is -15.6% (inactive). For the same compound, the inhibition was -1.43% (inactive) in test [4] and -2.67% (inactive) in test [5].
Take `O=C(Nc1ccccc1-c1nc2ccccc2o1)c1ccc2c(c1)OCCO2`: the viability in test [1] was 112% (inactive); in test [2], 66.7% (inactive); in test [3] (setting [6]), 48.4%; in test [3] (setting [7]) it was 35.7%. Moreover, the differential viability (reversal) in test [3] (H69AR cells + 2 uM doxorubicin) was -12.7% (inactive). The inhibition in test [4] was -3.64% (inactive); in test [5], -4.44% (inactive).
Consider `CCN(CC)c1ccc2c(c1)CCCN2`, for which the viability in test [1] was 86.5% (inactive); in test [2], 95.9% (inactive); in test [3] (setting [6]), 56.6%; in test [3] (setting [7]), 43.4%. Besides, the differential viability (reversal) in test [3] (H69AR cells + 2 uM doxorubicin) was -13.2% (inactive). Moreover, the inhibition is -4.21% (inactive) in test [4] and 1.64% (inactive) in test [5].
Turning to `COc1ccc(-c2ccc(-c3noc(-c4ccccc4OC)n3)c(OC)n2)cc1`, the viability in test [1] is 62% (inactive); in test [2] it was 63.9% (inactive); in test [3] (setting [6]), 64.9%; in test [3] (setting [7]), 62.9%. For the same compound, the differential viability (reversal) in test [3] (H69AR cells + 2 uM doxorubicin) is -2.01% (inactive). Further, the inhibition was -4.59% (inactive) in test [4] and 18.9% (inactive) in test [5].
Take `CCn1c(=N)n(CC(=O)c2ccco2)c2ccccc21`: the viability in test [1] is 95% (inactive); in test [2], 95.5% (inactive); in test [3] (setting [6]) it was 73.2%; in test [3] (setting [7]), 34.9%. For the same compound, in test [3] (H69AR cells + 2 uM doxorubicin), the differential viability (reversal) was -38.3% (inactive). Besides, the results for the inhibition in test [4] and in test [5] were -5.2% (inactive) and -4% (inactive), respectively.
In the case of `CCOC(=O)C1CCN(CC(=O)Nc2c(C(=O)OC)[nH]c3ccc(Cl)cc23)CC1`, the viability in test [1] is 103% (inactive); in test [2] it was 65.5% (inactive); in test [3] (setting [6]), 23.5%; in test [3] (setting [7]), 58.4%. For the same compound, in test [3] (H69AR cells + 2 uM doxorubicin), the differential viability (reversal) is 34.9% (inactive). For the same compound, the inhibition in test [4] was -4.4% (inactive); in test [5], 3.09% (inactive).
Consider `COc1cc([C@@H]2c3cc4c(cc3[C@H](O)[C@H]3COC(=O)[C@H]23)OCO4)cc(OC)c1OC`, for which the viability in test [1] was 101% (inactive); in test [2], 33.9% (inactive); in test [3] (setting [6]), 63.7%; in test [3] (setting [7]), 31.2%. For the same compound, in test [3] (H69AR cells + 2 uM doxorubicin), the differential viability (reversal) was -32.5% (inactive). Besides, the results for the inhibition in test [4] and in test [5] were -2.99% (inactive) and -5.67% (inactive), respectively.
On to `CC(=O)O[C@]1(C(C)=O)CC[C@H]2[C@@H]3C=C(Cl)C4=CC(=O)CC[C@]4(C)[C@H]3CC[C@@]21C`, for which the viability was 104% (inactive) in test [1], 93.2% (inactive) in test [2], 54.4% in test [3] (setting [6]) and 31.2% in test [3] (setting [7]). Also, the differential viability (reversal) in test [3] (H69AR cells + 2 uM doxorubicin) is -23.2% (inactive). For the same compound, the inhibition in test [4] is -1.3% (inactive); in test [5] it was -2.5% (inactive).
Consider `COc1ccccc1C(=O)NCC(c1cccnc1)N(C)C` (stereo unspecified), for which the viability is 108% (inactive) in test [1] and 96% (inactive) in test [2]. For the same compound, the inhibition in test [4] is -7.12% (inactive); in test [5] it was -1.27% (inactive).
In the case of `O=C(Nc1cccc(-c2nnc(-c3ccccc3)o2)c1)C1CCCCC1`, the viability is 88% (inactive) in test [1], 82.8% (inactive) in test [2], 53.3% in test [3] (setting [6]) and 54% in test [3] (setting [7]). Further, the differential viability (reversal) in test [3] (H69AR cells + 2 uM doxorubicin) was 0.7% (inactive). Besides, the results for the inhibition in test [4] and in test [5] were -8.49% (inactive) and 3.55% (inactive), respectively.
As to `CCOC(=O)Nc1ccc2c(c1)N(C(=O)CCN1CCOCC1)c1ccccc1S2`, the viability is 78% (inactive) in test [1], 97% (inactive) in test [2], 76% in test [3] (setting [6]) and 64.7% in test [3] (setting [7]). Besides, in test [3] (H69AR cells + 2 uM doxorubicin), the differential viability (reversal) is -11.3% (inactive). In addition, the inhibition is -5.07% (inactive) in test [4] and -2.55% (inactive) in test [5].
Turning to `CN1CCN(CCCN2c3ccccc3Sc3ccc(C(F)(F)F)cc32)CC1`, the viability in test [1] was 91% (inactive); in test [2] it was 2.21% (active); in test [3] (setting [6]), 4.2%; in test [3] (setting [7]), 1.03%. Moreover, in test [3] (H69AR cells + 2 uM doxorubicin), the differential viability (reversal) was -3.17% (inactive). The inhibition is 1.43% (inactive) in test [4] and 53.8% (active) in test [5].
As to `COc1cc(/C=C/C(=O)CC(=O)/C=C/c2ccc(O)c(OC)c2)ccc1O`, the viability is 116% (inactive) in test [1], 56.8% (inactive) in test [2], 2.06% in test [3] (setting [6]) and 3.09% in test [3] (setting [7]). Besides, the differential viability (reversal) in test [3] (H69AR cells + 2 uM doxorubicin) was 1.03% (inactive). The inhibition in test [4] is -2.34% (inactive); in test [5], 3.5% (inactive).
For `N#C/C(=C\c1ccc(O)c(O)c1)C(=O)NCCCc1ccccc1`, the viability was 88% (inactive) in test [1], 43.4% (inactive) in test [2], 78% in test [3] (setting [6]) and 44.6% in test [3] (setting [7]). In test [3] (H69AR cells + 2 uM doxorubicin), the differential viability (reversal) is -33.4% (inactive). Also, the inhibition was 1.04% (inactive) in test [4] and 5.5% (inactive) in test [5].
Take `CCOC(=O)c1[nH]c(CSc2nnc(-c3ccc(OC)cc3)o2)c(C(=O)OCC)c1C`: the viability in test [1] was 56% (inactive); in test [2], 72.3% (inactive); in test [3] (setting [6]) it was 37.4%; in test [3] (setting [7]), 38%. Also, the differential viability (reversal) in test [3] (H69AR cells + 2 uM doxorubicin) is 0.61% (inactive). The inhibition was -3.24% (inactive) in test [4] and -4.36% (inactive) in test [5].
On to `COC(=O)C1=C(C)NC(C)=C(C(=O)OC)C1c1ccccc1[N+](=O)[O-]`, for which the viability in test [1] was 91% (inactive); in test [2] it was 46.7% (inactive); in test [3] (setting [6]), 2.41%; in test [3] (setting [7]), 14.3%. Besides, the differential viability (reversal) in test [3] (H69AR cells + 2 uM doxorubicin) was 11.9% (inactive). For the same compound, the inhibition in test [4] was 1.04% (inactive); in test [5], -2.67% (inactive).
With `N=c1c(C(=O)NCc2ccccc2)cc2c(=O)n3ccccc3nc2n1Cc1ccco1`, the viability in test [1] was 93% (inactive); in test [2] it was 79.2% (inactive); in test [3] (setting [6]) it was 65.5%; in test [3] (setting [7]), 52.1%. For the same compound, in test [3] (H69AR cells + 2 uM doxorubicin), the differential viability (reversal) was -13.5% (inactive). Besides, the results for the inhibition in test [4] and in test [5] were -4.25% (inactive) and 0.32% (inactive), respectively.
For `COc1ccc(C(=O)Nc2ccc(Cl)c(Cl)c2)c(OC)n1`, the viability is 93% (inactive) in test [1], 83.2% (inactive) in test [2], 47.6% in test [3] (setting [6]) and 40.5% in test [3] (setting [7]). For the same compound, the differential viability (reversal) in test [3] (H69AR cells + 2 uM doxorubicin) is -7.11% (inactive). The inhibition in test [4] is -8.53% (inactive); in test [5], -4.36% (inactive).
As to `O=C(/C=C/c1ccccc1)c1ccccc1`, the viability in test [1] is 107% (inactive); in test [2], 50.2% (inactive); in test [3] (setting [6]) it was 4.56%; in test [3] (setting [7]), 2.06%. The differential viability (reversal) in test [3] (H69AR cells + 2 uM doxorubicin) is -2.5% (inactive). Moreover, the inhibition in test [4] was 1.95% (inactive); in test [5] it was 0.67% (inactive).
For the compound `COC(=O)c1[nH]c2ccc(C)cc2c1NC(=O)CN1CCCC(C)(C)C1`, the viability in test [1] was 125% (inactive); in test [2], 77.6% (inactive); in test [3] (setting [6]), 42.2%; in test [3] (setting [7]) it was 39.1%. For the same compound, in test [3] (H69AR cells + 2 uM doxorubicin), the differential viability (reversal) is -3% (inactive). Also, the results for the inhibition in test [4] and in test [5] were -5.87% (inactive) and 4.91% (inactive), respectively.
